Results: paper PMC3815528 (Molecular nutrition & food research, 2013)

Experiments:
[1] = Metabolic profile of [6]-shogaol in dog liver microsomes; format: in vitro ADME, beagle dog; conditions: dog liver microsomes 0.5 mg/mL, [6]-shogaol 50 µM, 30 min
Method in brief: (§1)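 Microsomes in 100 mM potassium phosphate buffer with an NADPH-regenerating system were preincubated 5 min at 37°C. Reaction was started with test compound (DMSO, final ≤1% v/v) and run 30 min at 37°C, then stopped with an equal volume of ice-cold acetonitrile containing 2% acetic acid. After centrifugation at 13,000g for 10 min, supernatant went to C18 HPLC with electrochemical array detection, read at the 300 mV channel.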

[2] = Metabolic profile of [6]-shogaol in human liver microsomes; format: in vitro ADME; conditions: human liver microsomes 0.5 mg/mL, [6]-shogaol 50 µM, 30 min
[3] = Metabolic profile of [6]-shogaol in rat liver microsomes; format: in vitro ADME, Sprague-Dawley rat; conditions: rat liver microsomes 0.5 mg/mL, [6]-shogaol 50 µM, 30 min
Method in brief: as §1

[4] = Metabolic profile of [6]-shogaol in mouse liver microsomes; format: in vitro ADME, CD-1 mouse; conditions: mouse liver microsomes 0.5 mg/mL, [6]-shogaol 50 µM, 30 min
Method in brief: as §1

[5] = Metabolic profile of [6]-shogaol in monkey liver microsomes; format: in vitro ADME, cynomolgus monkey; conditions: monkey liver microsomes 0.5 mg/mL, [6]-shogaol 50 µM, 30 min
Method in brief: as §1

[6] = Kinetic study of [6]-shogaol metabolism to M6 in dog liver microsomes; format: in vitro ADME, beagle dog; conditions: dog liver microsomes 0.1 mg/mL, [6]-shogaol 7.8 to 2000 µM, 30 min
[7] = Kinetic study of [6]-shogaol metabolism to M6 in human liver microsomes; format: in vitro ADME; conditions: probe [6]-shogaol (substrate)
[8] = Kinetic study of [6]-shogaol metabolism to M6 in mouse liver microsomes; format: in vitro ADME, CD-1 mouse; conditions: mouse liver microsomes 0.1 mg/mL, [6]-shogaol 7.8 to 2000 µM, 30 min
[9] = test system: H-1299 human lung cancer cells; assay: Induction of apoptosis; format: cell-based; conditions: H-1299, 10 µM compound, 24 hours
Method in brief: (§2)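 Cells in McCoy's 5A with 10% FBS, 1% penicillin/streptomycin and 1% glutamine were seeded at 5000 cells/well and allowed to attach overnight at 37°C. They were then exposed to test compound in DMSO, diluted in medium, for 24 h. Lysates were spun at 300 g for 10 min and run in a histone–DNA sandwich ELISA (anti-histone-biotin/anti-DNA-POD, 2 h RT; ABTS 15 min; A430). Triplicate; fold over DMSO control, mean ± SD.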

[10] = test system: HCT-116 human colon cancer cells; assay: Induction of apoptosis; format: cell-based; conditions: HCT-116, 10 µM compound, 24 hours
Method in brief: as §2

[11] = test system: HCT-116 human colon cancer cells; assay: MTT growth inhibition, human colon cancer cells; format: cell-based; conditions: read-out: IC50, cell viability (MTT); HCT-116, 24 hours, 0 to 80 µM
[12] = test system: H-1299 human lung cancer cells; assay: MTT growth inhibition, human lung cancer cells; format: cell-based; conditions: read-out: IC50, cell viability (MTT); H-1299, 24 hours, 0 to 80 µM

Relative abundance of metabolite formed from [6]-shogaol [1]	Relative abundance of metabolite formed from [6]-shogaol [2]	Relative abundance of metabolite formed from [6]-shogaol [3]	Relative abundance of metabolite formed from [6]-shogaol [4]	Relative abundance of metabolite formed from [6]-shogaol [5]	Km at 30 min [7] [µM]	IC50 [11] [µM]	IC50 [12] [µM]	SMILES	Vmax of M6 formation [6]	Vmax of M6 formation [8]	Induction of apoptosis compared to DMSO control [9] [fold]	Induction of apoptosis compared to DMSO control [10] [fold]
very minor product	major product	very minor product	minute amounts	minute amounts	–	–	–	CCCCCCCC(=O)CCc1ccc(O)c(OC)c1 [M11, 1-(4'-hydroxy-3'-methoxyphenyl)-decan-3-one]	–	–	–	–
intermediate relative amount	intermediate relative amount	dominant peak	dominant peak	minor metabolite	45.6	–	–	CCCCCC=CC(O)CCc1ccc(O)c(OC)c1 (stereo not drawn) [M6, 1-(4'-hydroxy-3'-methoxyphenyl)-4-decen-3-ol]	7.33 +/− 0.43 nanomoles per minute per milligram liver microsomes	4.10 +/− 0.19 nanomoles per minute per milligram liver microsomes	–	–
–	–	–	–	–	–	19.9	17.3	CCCCC/C=C/C(=O)CCc1ccc(O)c(OC)c1 [[6]-shogaol]	–	–	~2	1
abundant	very minor	very minor	very minor	abundant	–	–	–	CCCCCCCC(=O)/C=C/c1ccc(O)c(OC)c1 [M15, (E)-1-(4'-hydroxy-3'-methoxyphenyl)-dec-1-en-3-one]	–	–	–	–
minor	smallest amount	minor	minor	major metabolite	–	–	–	CCCCC/C=C/C(=O)/C=C/c1ccc(O)c(OC)c1 [M14, (1E, 4E)-1-(4'-hydroxy-3'-methoxyphenyl)-deca-1,4-dien-3-one]	–	–	–	–
